Measured values as given in ChEMBL document CHEMBL3407394, “Synthesis and in vitro anticancer activity evaluation of novel bioreversible phosphate inositol derivatives” (Eur J Med Chem, 2015).

How the values were obtained:
[1] = tested on: A549; test: Cytotoxicity against human A549 cells assessed as growth inhibition after 72 hrs by MTT assay; format: functional, cell-based; details: A549, 72 h
In short: (§1)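 A549, HeLa and MDA-MB-231 cells were grown in DMEM with 10% FBS and 1% penicillin/streptomycin. About 1000 cells/well were seeded and left 12 h, then exposed to a dilution series in DMSO (final 0.5% DMSO) for 72 h at 37 °C, 5% CO2. MTT in fresh medium was added for 4 h, formazan dissolved in DMSO, and OD570 read. Viability was normalized to vehicle, and IC50 taken by linear regression of concentration-response curves.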

[2] = tested on: HeLa; test: Cytotoxicity against human HeLa cells assessed as growth inhibition after 72 hrs by MTT assay; format: functional, cell-based; in short: as §1
[3] = Cytotoxicity against human MCF10A cells assessed as growth inhibition after 72 hrs by MTT assay; format: cell-based; details: MCF-10A
In short: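 MCF10A non-cancerous cells were maintained in DMEM/F12 with 5% horse serum. About 1000 cells/well were seeded and attached for 12 h, then dosed over a dilution series (DMSO vehicle, final 0.5%) for 72 h at 37 °C, 5% CO2. MTT in fresh medium ran 4 h, formazan was dissolved in DMSO and OD570 measured. Viability was relative to vehicle-treated cells, and IC50 came from linear regression of concentration-response curves.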

[4] = tested on: MDA-MB-231; test: Cytotoxicity against human MDA-MB-231 cells assessed as growth inhibition at 10 ug/ml after 72 hrs by MTT assay; format: functional; details: MDA-MB-231, 72 h, read-out: GI
In short: (§2)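 Single-concentration screen in A549, HeLa or MDA-MB-231 cells cultured in DMEM, 10% FBS, 1% penicillin/streptomycin. About 1000 cells/well were preincubated 12 h, and compound diluted in DMEM to the final well concentration (0.5% DMSO) for 72 h at 37 °C, 5% CO2. Readout was MTT 4 h, DMSO-solubilized formazan, OD570, with inhibition relative to DMSO vehicle. Cisplatin in 1% NaCl (pH 7) served as positive control.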

[5] = Cytotoxicity against human MCF10A cells assessed as growth inhibition at 10 ug/ml after 72 hrs by MTT assay; format: cell-based, MCF-10A; details: read-out: GI
In short: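 MCF10A cells in DMEM/F12 plus 5% horse serum, about 1000 per well, were incubated 12 h, then treated at one final well concentration diluted in DMEM (0.5% DMSO) for 72 h, 37 °C, 5% CO2. Viability was by MTT: 4 h in fresh medium, formazan dissolved in DMSO, absorbance at 570 nm, normalized to vehicle controls. Cisplatin in 1% NaCl, pH 7, was the positive control.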

[6] = tested on: A549; test: Cytotoxicity against human A549 cells assessed as growth inhibition at 10 ug/ml after 72 hrs by MTT assay; format: functional; details: A549, 72 h, read-out: GI; in short: as §2
[7] = tested on: MDA-MB-231; test: Cytotoxicity against human MDA-MB-231 cells assessed as growth inhibition after 72 hrs by MTT assay; format: functional, cell-based; details: MDA-MB-231, 72 h; in short: as §1
[8] = tested on: HeLa; test: Cytotoxicity against human HeLa cells assessed as growth inhibition at 10 ug/ml after 72 hrs by MTT assay; format: functional; details: read-out: GI; in short: as §2

| SMILES | IC50 [1] | IC50 [2] | IC50 [3] | inhibition of growth at 10 µg/mL [4] | inhibition at 72 h, 10 ug/ml [5] | inhibition of growth at 10 µg/mL [6] | IC50 [7] | inhibition of growth at 10 µg/mL [8] |
| --- | --- | --- | --- | --- | --- | --- | --- | --- |
| CC(=O)Oc1ccc(COP(=O)(OCc2ccc(OC(C)=O)cc2)OC2C3OC4OC(C3OCc3ccccc3)C(OCc3ccccc3)C2O4)cc1 (centres undefined) | 6.75 µM | 1260 nM | 45.4 µM | 95.8% | 20.1% | 88.9% | 2770 nM | 100% |
| CC(=O)Oc1ccc(COP(=O)(OCc2ccc(OC(C)=O)cc2)OC2C3OC4OC(C3OCc3ccccc3)C(O[Si](C)(C)C(C)(C)C)C2O4)cc1 (centres undefined) | 9.51 µM | 1350 nM | 38.1 µM | 84.3% | 100% | 100% | 2350 nM | 100% |
| CC(=O)Oc1ccc(COP(=O)(OCc2ccc(OC(C)=O)cc2)OC2C(OCc3ccccc3)C3OCOC(C3OCc3ccccc3)C2OCc2ccccc2)cc1 (centres undefined) | 8.15 µM | 1520 nM | 18.9 µM | 12.4% | 48.9% | 75.4% | 1580 nM | 98.1% |
| CC(=O)Oc1ccc(COP(=O)(OCc2ccc(OC(C)=O)cc2)OC2C(OCc3ccccc3)C3OC(C)OC(C3OCc3ccccc3)C2OCc2ccccc2)cc1 (centres undefined) | 11.4 µM | 2790 nM | 8.19 µM | 9.5% | 98.1% | 96.6% | 2850 nM | 100% |
| CC(=O)Oc1ccc(COP(=O)(OCc2ccc(OC(C)=O)cc2)O[C@H]2[C@@H]3OC(C)(C)O[C@H]3[C@H](OP(=O)(OCc3ccc(OC(C)=O)cc3)OCc3ccc(OC(C)=O)cc3)[C@H]3OC(C)(C)O[C@H]32)cc1 | 2.34 µM | 620 nM | 25.1 µM | 91.8% | -10.7% | 90.1% | 830 nM | 100% |
| CC(=O)Oc1ccc(COP(=O)(OCc2ccc(OC(C)=O)cc2)OC2C3OC4OC(C3OCc3ccccc3)C(OP(=O)(OCc3ccc(OC(C)=O)cc3)OCc3ccc(OC(C)=O)cc3)C2O4)cc1 (centres undefined) | 1.37 µM | 760 nM | > 50 µM | 99.7% | 38.8% | 98.5% | 1530 nM | 100% |
| CC(=O)Oc1ccc(COP(=O)(OCc2ccc(OC(C)=O)cc2)OC2C3OCOC(C3OCc3ccccc3)C(OCc3ccccc3)C2OP(=O)(OCc2ccc(OC(C)=O)cc2)OCc2ccc(OC(C)=O)cc2)cc1 (centres undefined) | 2.01 µM | 620 nM | 0.85 µM | 86.8% | 90.4% | 92.1% | 430 nM | 100% |
| CC(=O)Oc1ccc(COP(=O)(OCc2ccc(OC(C)=O)cc2)OC2C3OCOC2C(OCc2ccccc2)C(OP(=O)(OCc2ccc(OC(C)=O)cc2)OCc2ccc(OC(C)=O)cc2)C3OCc2ccccc2)cc1 (centres undefined) | 5.55 µM | 950 nM | 23.2 µM | 99.4% | 48% | 43.7% | 2370 nM | 100% |
| CC(=O)Oc1ccc(COP(=O)(OCc2ccc(OC(C)=O)cc2)O[C@@H]2[C@@H](OCc3ccccc3)[C@H](OP(=O)(OCc3ccc(OC(C)=O)cc3)OCc3ccc(OC(C)=O)cc3)[C@H](OCc3ccccc3)[C@H](OCc3ccccc3)[C@H]2OCc2ccccc2)cc1 | 26.7 µM | 12200 nM | > 40 µM | 88.4% | 10.5% | 27.1% | 28600 nM | 27.2% |
| CC(=O)Oc1ccc(COP(=O)(OCc2ccc(OC(C)=O)cc2)OC2C3OC4OC2C(OP(=O)(OCc2ccc(OC(C)=O)cc2)OCc2ccc(OC(C)=O)cc2)C(O4)C3OP(=O)(OCc2ccc(OC(C)=O)cc2)OCc2ccc(OC(C)=O)cc2)cc1 (centres undefined) | 7.09 µM | 1410 nM | > 20 µM | 92.4% | -2.9% | 85.8% | 1890 nM | 94.2% |
| CC(=O)Oc1ccc(COP(=O)(OCc2ccc(OC(C)=O)cc2)OC2C3OCOC2C(OP(=O)(OCc2ccc(OC(C)=O)cc2)OCc2ccc(OC(C)=O)cc2)C(OP(=O)(OCc2ccc(OC(C)=O)cc2)OCc2ccc(OC(C)=O)cc2)C3OCc2ccccc2)cc1 (centres undefined) | 4.27 µM | 1080 nM | > 20 µM | 94.4% | 2.5% | 94% | 1680 nM | 94.3% |
| C#CCO[C@@H]1[C@@H](OCc2ccccc2)[C@H](OP(=O)(OCc2ccc(OC(C)=O)cc2)OCc2ccc(OC(C)=O)cc2)[C@H](OP(=O)(OCc2ccc(OC(C)=O)cc2)OCc2ccc(OC(C)=O)cc2)[C@H](OP(=O)(OCc2ccc(OC(C)=O)cc2)OCc2ccc(OC(C)=O)cc2)[C@H]1OCc1ccccc1 | > 30 µM | 19000 nM | > 30 µM | 88.1% | 15.4% | 2.5% | > 30000 nM | 100% |
| CC(=O)Oc1ccc(COP(=O)(OCc2ccc(OC(C)=O)cc2)O[C@@H]2[C@@H](OP(=O)(OCc3ccc(OC(C)=O)cc3)OCc3ccc(OC(C)=O)cc3)[C@H](OCc3ccccc3)[C@@H](OCc3ccccc3)[C@H](OCc3ccccc3)[C@@H]2OP(=O)(OCc2ccc(OC(C)=O)cc2)OCc2ccc(OC(C)=O)cc2)cc1 | 3.17 µM | > 20000 nM | > 20 µM | 52.8% | 55.3% | 34.9% | 3280 nM | 68.5% |
